According to ChEMBL document CHEMBL1124408, “3-aminopyridazine derivatives with atypical antidepressant, serotonergic, and dopaminergic activities” (J Med Chem, 1989):

Key:
[1] = Acute toxicity in mice after intraperitoneal administration.; details: mouse, in vivo, ip, LD50
Mus musculus [2] = test: Antidepressant activity against reserpine induced ptosis in mice after intraperitoneal administration.; format: functional; details: ip
In short: (§1)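 Female CD1 mice (18-22 g) received the drug in distilled water/gum tragacanth ip at multiple doses (7-20 mice/dose), given together with reserpine (2 mg/kg iv). One hour later, palpebral ptosis (half or more of the lid closed) was scored all-or-none. Screening dose was at most 50% of the seizure threshold dose.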

Mus musculus [3] = test: Ability to modify turning behavior of mice after intraperitoneal administration; format: functional; details: ip, read-out: MED
In short: (§2)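 Female CD1 mice (25-30 g) were lesioned by stereotaxic injection of 6-OHDA (10 μg in 1 μL saline with 1 mg/mL ascorbic acid) into the right striatum under pentobarbitone (60 mg/kg ip). Seven days later, drug in distilled water/gum tragacanth was given ip at multiple doses (7-20 mice/dose). Ipsilateral turns were counted for 2 min starting 30 min post-dose.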

Mus musculus [4] = test: Serotonergic activity was determined by measuring the potentiation of 5-hydroxytryptophan in mice upon ip administration; format: functional
In short: (§3)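 Drug was injected ip in distilled water/gum tragacanth to female CD1 mice (18-22 g) at multiple doses (7-20 mice/dose), 30 min before a threshold dose of L-5-HTP (200 mg/kg ip). Mice were held singly in small cages, and tremor was scored all-or-none over the 20 min after L-5-HTP.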

Mus musculus [5] = test: Compound was tested for antidepressant activity against reserpine induced ptosis in mice after intraperitoneal administration.; value ranges from 11-34; format: functional; details: ip; in short: as §1
Mus musculus [6] = test: Serotonergic activity by measuring the potentiation of 5-hydroxy tryptophan in mice upon ip administration; value ranges from 17-20; format: functional; in short: as §3
Mus musculus [7] = test: Compound was tested for antidepressant activity against reserpine induced ptosis in mice after intraperitoneal administration.; value ranges from 16-20; format: functional; details: ip; in short: as §1
Mus musculus [8] = test: Compound was tested for antidepressant activity against reserpine induced ptosis in mice after intraperitoneal administration.; value ranges from 27-31; format: functional; details: ip; in short: as §1
Mus musculus [9] = test: Serotonergic activity by measuring the potentiation of 5-hydroxy tryptophan in mice upon ip administration; value ranges from 1.4-2.1; format: functional; in short: as §3
Mus musculus [10] = test: Compound was tested for antidepressant activity against reserpine induced ptosis in mice after intraperitoneal administration.; value ranges from 9-12; format: functional; details: ip; in short: as §1
Mus musculus [11] = test: Serotonergic activity by measuring the potentiation of 5-hydroxy tryptophan in mice upon ip administration; value ranges from 4.4-5.7; format: functional; in short: as §3
Mus musculus [12] = test: Compound was tested for antidepressant activity against reserpine induced ptosis in mice after intraperitoneal administration.; value ranges from 5.9-7.3; format: functional; details: ip; in short: as §1
[13] = Compound was tested for acute toxicity in mice after intraperitoneal administration; format: organism-based; details: mouse, in vivo, ip
In short: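 Female CD1 mice in groups of 5-10 received drug or vehicle (distilled water with gum tragacanth) ip. LD50 was derived graphically.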

Mus musculus [14] = test: Ability to modify turning behavior of mice after intraperitoneal administration.; format: functional; details: ip, read-out: MED; in short: as §2
Mus musculus [15] = test: Compound was tested for antidepressant activity against reserpine induced ptosis in mice after intraperitoneal administration.; value ranges from 0.13-0.22; format: functional; details: ip; in short: as §1
Mus musculus [16] = test: Compound was tested for antidepressant activity against reserpine induced ptosis in mice after intraperitoneal administration.; value ranges from 5-9; format: functional; details: ip; in short: as §1
Mus musculus [17] = test: Compound was tested for antidepressant activity against reserpine induced ptosis in mice after intraperitoneal administration.; value ranges from 14-18; format: functional; details: ip; in short: as §1
Mus musculus [18] = test: Compound was tested for antidepressant activity against reserpine induced ptosis in mice after intraperitoneal administration; 50% activity at this maximal tested dose; format: functional; details: ip; in short: as §1

Row | Compound | LD50 [1] | ED50 (Mus musculus [2]) | minimal effective dose (Mus musculus [3]) | ED50 (Mus musculus [4]) | also measured
1 | Cc1cc(-c2ccccc2F)nnc1NCCN1CCOCC1 | 26 mg/kg | > 10 mg/kg | 0.5 mg/kg | > 10 mg/kg | 
2 | Cc1cc(-c2ccccc2)nnc1NCCN1CCOCC1C (stereo not drawn) | 110 mg/kg |  | > 2 mg/kg | 30 mg/kg | ED50 (Mus musculus [5]): 20 mg/kg
3 | Br.Br.Cc1cc(-c2ccccc2O)nnc1NCCN1CCOCC1 | > 200 mg/kg |  | 0.1 mg/kg |  | ED50 (Mus musculus [6]): 17 mg/kg; ED50 (Mus musculus [7]): 16 mg/kg
4 | Cc1cc(-c2ccccc2)nnc1NCCN(C)C | 118 mg/kg |  | 10 mg/kg | > 30 mg/kg | ED50 (Mus musculus [8]): 29 mg/kg
5 | Br.Br.Cc1cc(-c2ccc(O)cc2)nnc1NCCN1CCOCC1 [MOXIRAPRINE DIBROMIDE] | > 300 mg/kg | > 40 mg/kg | 0.1 mg/kg | > 100 mg/kg | 
6 | Cc1cc(-c2ccc([N+](=O)[O-])cc2)nnc1NCCN1CCOCC1 | 35 mg/kg |  |  |  | 
7 | Cc1cc(-c2ccc(N)cc2)nnc1NCCN1CCOCC1 | 15 mg/kg | > 5 mg/kg | > 2 mg/kg |  | 
8 | Cc1cc(-c2ccsc2)nnc1NCCN1CCOCC1 | 72 mg/kg |  | > 10 mg/kg |  | ED50 (Mus musculus [9]): 1.7 mg/kg; ED50 (Mus musculus [10]): 10 mg/kg
9 | CCCN(CCC)CCNc1nnc(-c2ccccc2)cc1C | 76 mg/kg | > 30 mg/kg | 2 mg/kg | > 30 mg/kg | 
10 | CCN(CC)CCNc1nnc(-c2ccccc2)cc1C | 80 mg/kg | > 30 mg/kg | > 10 mg/kg | > 30 mg/kg | 
11 | Clc1ccc(Cc2cc(-c3ccccc3)nnc2NCCN2CCOCC2)cc1 | 180 mg/kg | > 30 mg/kg | 10 mg/kg | > 30 mg/kg | 
12 | Cc1cc(-c2cccc3ccccc23)nnc1NCCN1CCOCC1 | 7 mg/kg | > 2.5 mg/kg | 0.01 mg/kg | > 2.5 mg/kg | 
13 | N#Cc1cc(-c2ccccc2)nnc1NCCN1CCOCC1 [BAZINAPRINE] |  |  | 0.1 mg/kg |  | ED50 (Mus musculus [11]): 5 mg/kg; ED50 (Mus musculus [12]): 6.6 mg/kg
14 | Cc1cc(Cc2ccccc2)nnc1NCCN1CCOCC1 | 30 mg/kg | > 10 mg/kg | 2 mg/kg | > 10 mg/kg | 
15 | Cc1cc(-c2ccccc2)nnc1NCCCN1CCOCC1 |  | > 30 mg/kg | 2 mg/kg | > 25 mg/kg | LD50 [13]: 66 mg/kg
16 | CN1Cc2c(N)cccc2C(c2ccccc2)C1 (stereo not drawn) [NOMIFENSINE] |  |  |  | > 30 mg/kg | minimal effective dose (Mus musculus [14]): 5 mg/kg; ED50 (Mus musculus [15]): 0.17 mg/kg
17 | Cc1cc(-c2ccccc2)nnc1NCCCN | 300 mg/kg | 50 mg/kg | 0.1 mg/kg | > 30 mg/kg | 
18 | COc1cccc(-c2cc(C)c(NCCN3CCOCC3)nn2)c1 | 18 mg/kg |  | 0.5 mg/kg | > 5 mg/kg | ED50 (Mus musculus [16]): 6 mg/kg
19 | Cc1cc(-c2ccccc2)nnc1NCCN | 300 mg/kg |  | 0.5 mg/kg | > 30 mg/kg | ED50 (Mus musculus [17]): 16 mg/kg
20 | Cc1cc(-c2ccc3ccccc3c2)nnc1NCCN1CCOCC1 | 23 mg/kg | > 10 mg/kg | > 2 mg/kg |  | 
21 | Cc1cc(-c2ccccc2Cl)nnc1NCCN1CCOCC1 | 7 mg/kg | > 5 mg/kg | 1 mg/kg |  | 
22 | COc1ccccc1-c1cc(C)c(NCCN2CCOCC2)nn1 | 40 mg/kg | > 10 mg/kg | 0.5 mg/kg | > 10 mg/kg | 
23 | Cc1ccccc1-c1cc(C)c(NCCN2CCOCC2)nn1 | 5 mg/kg | > 1 mg/kg | > 1 mg/kg | > 1 mg/kg | 
24 | Cc1cccc(-c2cc(C)c(NCCN3CCOCC3)nn2)c1 | 23 mg/kg |  | > 2 mg/kg | > 10 mg/kg | ED50 (Mus musculus [18]): 10 mg/kg
